Assay [1] deals with SOS1-KRAS (Homo sapiens), Q07889+P01116 [G12C]. Briefly: Binding affinity to N-terminal GST-tagged recombinant human KRAS G12C mutant (1 to 169 residues) expressed in Escherichia coli/N-terminal His10-tagged wild-type recombinant human SOS1 catalytic domain (564 to 1049 residues) expressed in Escherichia coli at 200 uM by STD-NMR analysis.
For assay [2], the system named is GTPase KRas (Homo sapiens), P01116 [G12C]. Briefly: Binding affinity to N-terminal GST-tagged recombinant human KRAS G12C mutant (1 to 169 residues) expressed in Escherichia coli at 200 uM by STD-NMR analysis.
In assay [3] the target is T1, Son of sevenless homolog 1 (Homo sapiens) (UniProt Q07889).
T1 sequence (whole entry): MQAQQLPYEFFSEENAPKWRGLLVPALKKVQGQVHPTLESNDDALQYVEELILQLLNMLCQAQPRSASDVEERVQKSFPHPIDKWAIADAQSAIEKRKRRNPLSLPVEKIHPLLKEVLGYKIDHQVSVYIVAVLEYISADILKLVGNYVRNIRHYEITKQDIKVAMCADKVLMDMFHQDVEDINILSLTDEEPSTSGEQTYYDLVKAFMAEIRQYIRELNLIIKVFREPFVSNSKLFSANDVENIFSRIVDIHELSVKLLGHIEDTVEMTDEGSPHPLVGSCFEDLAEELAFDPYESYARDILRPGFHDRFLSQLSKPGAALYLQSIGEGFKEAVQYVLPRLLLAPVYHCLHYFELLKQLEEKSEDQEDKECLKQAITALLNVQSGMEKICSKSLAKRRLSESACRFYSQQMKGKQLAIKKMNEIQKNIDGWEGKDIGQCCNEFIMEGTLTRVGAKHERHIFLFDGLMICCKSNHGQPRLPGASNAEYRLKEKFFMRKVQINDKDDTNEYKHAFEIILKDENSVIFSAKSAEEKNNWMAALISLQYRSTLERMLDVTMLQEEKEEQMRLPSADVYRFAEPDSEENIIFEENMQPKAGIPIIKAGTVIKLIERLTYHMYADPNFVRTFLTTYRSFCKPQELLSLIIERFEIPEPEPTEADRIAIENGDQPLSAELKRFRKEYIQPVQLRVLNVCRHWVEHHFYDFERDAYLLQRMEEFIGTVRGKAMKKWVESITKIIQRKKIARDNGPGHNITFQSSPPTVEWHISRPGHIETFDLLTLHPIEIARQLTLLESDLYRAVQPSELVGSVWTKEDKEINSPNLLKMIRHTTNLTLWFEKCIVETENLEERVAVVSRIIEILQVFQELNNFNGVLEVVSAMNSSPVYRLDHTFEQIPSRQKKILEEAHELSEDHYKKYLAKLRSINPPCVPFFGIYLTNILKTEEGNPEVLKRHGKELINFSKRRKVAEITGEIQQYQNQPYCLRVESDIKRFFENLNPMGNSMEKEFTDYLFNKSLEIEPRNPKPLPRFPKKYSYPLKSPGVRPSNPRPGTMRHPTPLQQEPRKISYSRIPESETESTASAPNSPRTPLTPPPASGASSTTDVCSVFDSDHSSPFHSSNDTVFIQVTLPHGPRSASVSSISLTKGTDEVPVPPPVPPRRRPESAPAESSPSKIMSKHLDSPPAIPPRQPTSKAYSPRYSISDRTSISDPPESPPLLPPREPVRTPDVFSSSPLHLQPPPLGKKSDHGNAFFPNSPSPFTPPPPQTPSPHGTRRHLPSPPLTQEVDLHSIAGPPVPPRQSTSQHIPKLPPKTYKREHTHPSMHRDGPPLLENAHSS
Briefly: Binding affinity to N-terminal His10-tagged wild-type recombinant human SOS1 catalytic domain (564 to 1049 residues) expressed in Escherichia coli at 200 uM by STD-NMR analysis.

The species entered for assay [4] is Homo sapiens. Briefly: Stabilization of N-terminal His10-tagged 15N-labeled recombinant human KRAS G12C/C118S mutant (1 to 169 residues) expressed in Escherichia coli/N-terminal His10-tagged wild-type recombinant human SOS1 catalytic domain (564 to 1049 residues) expressed in Escherichia coli at 1 mM incubated for 30 mins by 2D-NMR analysis.
For assay [5], the species on record is Homo sapiens. Kind of assay: Stabilization of N-terminal His10-tagged recombinant human KRAS G12C/C118S mutant (1 to 169 residues) expressed in Escherichia coli/Series S C1 sensor chip-immobilized biotinylated N-terminal His10-tagged wild-type recombinant human SOS1 catalytic domain (564 to 1049 residues) expressed in Escherichia coli at 100 to 500 uM measured for 360 secs by SPR analysis. The following applies: dose 100-500 µM, time 360.0 sec. An outline of the steps:
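SOS1cat is immobilized on the chip, and 250 nM KRASG12C_C118S is flowed over with or without test compound. Compound alone at 100, 250 and 500 µM is also injected to gauge unspecific binding to SOS1cat. Buffer injection serves as the blank.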
For orientation: SPR reads the build-up and loss of mass on a sensor chip optically.

The species entered for assay [6] is Homo sapiens. Briefly: Stabilization of N-terminal His10-tagged recombinant human KRAS G12C/C118S mutant (1 to 169 residues) expressed in Escherichia coli/N-terminal His10-tagged wild-type recombinant human SOS1 catalytic domain (564 to 1049 residues) expressed in Escherichia coli by HTRF analysis. An outline of the steps: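 HTRF equilibrium-binding read-out of KRASG12C_C118S with SOS1cat, detected by fluorescently labelled antibodies including a terbium donor. Signal normalized with DMSO control as 100% and no-SOS1cat wells as 0%. Data are mean ± SD, n = 4.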
(TR-FRET usually uses a lanthanide donor and a delayed reading to cut background.)

The target in assay [7] is Son of sevenless homolog 2 (Homo sapiens, UniProt Q07890). Kind of assay: Inhibition of N-terminal His10-tagged wild-type recombinant human SOS2 catalytic domain (564 to 1043 residues) expressed in Escherichia coli assessed as reduction in KRAS G12C mutant activation preincubated for 10 mins with KRAS followed by SOS2 addition measured after 30 mins in presence of EDA-GTP-DY-647P1 by HTRF analysis.

Assay [8] concerns the target T2, Guanine nucleotide exchange factor DBS (Homo sapiens, UniProt O15068).
T2 sequence (O15068 whole entry): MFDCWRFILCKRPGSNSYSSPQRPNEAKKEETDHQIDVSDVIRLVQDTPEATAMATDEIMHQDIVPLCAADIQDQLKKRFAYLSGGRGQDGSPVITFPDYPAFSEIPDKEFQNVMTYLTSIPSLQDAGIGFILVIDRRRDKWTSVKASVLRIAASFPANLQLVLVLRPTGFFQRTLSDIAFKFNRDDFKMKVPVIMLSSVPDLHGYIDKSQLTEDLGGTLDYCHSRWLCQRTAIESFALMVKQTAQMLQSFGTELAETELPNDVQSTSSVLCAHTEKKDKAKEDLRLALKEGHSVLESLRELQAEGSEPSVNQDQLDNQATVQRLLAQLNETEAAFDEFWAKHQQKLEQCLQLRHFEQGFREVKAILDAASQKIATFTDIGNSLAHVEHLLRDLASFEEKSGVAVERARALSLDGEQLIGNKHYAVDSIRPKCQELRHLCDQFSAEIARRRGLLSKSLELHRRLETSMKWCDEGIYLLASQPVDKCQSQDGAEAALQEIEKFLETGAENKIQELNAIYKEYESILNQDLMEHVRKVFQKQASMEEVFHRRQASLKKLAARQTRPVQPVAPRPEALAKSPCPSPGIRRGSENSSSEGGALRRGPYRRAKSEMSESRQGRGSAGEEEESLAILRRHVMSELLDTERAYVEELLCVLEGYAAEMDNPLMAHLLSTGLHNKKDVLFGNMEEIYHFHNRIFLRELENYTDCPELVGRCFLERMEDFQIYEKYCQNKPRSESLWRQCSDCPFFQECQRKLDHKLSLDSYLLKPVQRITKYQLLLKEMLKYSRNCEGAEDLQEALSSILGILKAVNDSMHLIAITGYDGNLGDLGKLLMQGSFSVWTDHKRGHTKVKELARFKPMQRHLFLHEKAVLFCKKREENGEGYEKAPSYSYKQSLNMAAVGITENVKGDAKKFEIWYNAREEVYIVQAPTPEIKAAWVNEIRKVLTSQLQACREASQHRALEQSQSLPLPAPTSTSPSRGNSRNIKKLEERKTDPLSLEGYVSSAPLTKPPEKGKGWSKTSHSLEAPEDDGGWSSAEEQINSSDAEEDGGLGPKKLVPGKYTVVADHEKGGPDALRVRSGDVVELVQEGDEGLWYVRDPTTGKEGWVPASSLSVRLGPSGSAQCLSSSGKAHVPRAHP
Kind of assay: Inhibition of human DBS assessed as reduction in CDC42 activation preincubated for 1 min with CDC42 followed by DBS addition measured after 20 mins in presence of EDA-GTP-DY-647P1 by HTRF analysis.

Assay [9] deals with Epidermal growth factor receptor (Homo sapiens, UniProt P00533). Briefly: Inhibition of human EGFR using biotin-aminohexyl-AEEEEYFELVAKKK as substrate preincubated for 15 mins followed by substrate/ATP addition measured after 20 mins by FRET assay.
Assay [10] addresses GTPase KRas (Homo sapiens) (UniProt P01116). Briefly: Stabilization of N-terminal His10-tagged wild-type recombinant human KRAS (1 to 169 residues) expressed in Escherichia coli assessed as change in melting temperature at 100 uM with heating from 25 to 85 degreeC by thermal shift assay.
Assay [11] addresses T1, Son of sevenless homolog 1 (Homo sapiens). Kind of assay: Stabilization of N-terminal His10-tagged wild-type recombinant human SOS1 catalytic domain (564 to 1049 residues) expressed in Escherichia coli assessed as change in melting temperature at 100 uM with heating from 25 to 85 degreeC by thermal shift assay.
In assay [12] the test system is GTPase KRas (Homo sapiens), P01116 [G12C]. Briefly: Stabilization of N-terminal GST-tagged recombinant human KRAS G12C mutant (1 to 169 residues) expressed in Escherichia coli assessed as change in melting temperature at 100 uM with heating from 25 to 85 degreeC by thermal shift assay.
The subject of assay [13] is K562. Kind of assay: Antiproliferative activity against human K562 cells assessed as inhibition of cell viability incubated for 72 hrs by Cell Titer Glo assay. Type of assay: functional, cell-based. The following applies: K562, 72 h. Put shortly: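 K-562 cells (wild-type KRAS, sourced from ATCC) were tested for antiproliferative response.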
For orientation: Cellular ATP, detected with luciferase, serves as a proxy for viable cell number.

A further assay relates to NCI-H358. Kind of assay: Antiproliferative activity against human NCI-H358 cells assessed as inhibition of cell viability incubated for 72 hrs by Cell Titer Glo assay. The following applies: NCI-H358, 72 h. The class given is functional, cell-based. Put shortly: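 NCI-H358 cells (KRAS G12C mutant) were sourced from ATCC.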
In assay [14] the test system is Calu-1. Kind of assay: Antiproliferative activity against human Calu-1 cells assessed as inhibition of cell viability incubated for 72 hrs by Cell Titer Glo assay. The class given is functional, cell-based. The following applies: Calu-1, 72 h.
For assay [15], the system named is K562. Briefly: Effect on total ERK level in human K562 cells incubated for 60 mins by HTRF analysis. The class given is functional, cell-based. An outline of the steps:
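K-562 cells (wild-type KRAS) were sourced from ATCC. Cells were incubated with compound for 60 min, and total ERK was quantified alongside pERK.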

For assay [16], the system named is Calu-1. Kind of assay: Effect on total ERK level in human Calu-1 cells incubated for 24 hrs by HTRF analysis. Type of assay: functional, cell-based. An outline of the steps:
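Calu-1 cells carry two KRAS G12C alleles and were sourced from CLS. Total and pERK levels were both analyzed after compound treatment.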

The subject of another assay is KG-1. Kind of assay: Antiproliferative activity against human KG-1 cells assessed as inhibition of cell viability incubated for 72 hrs by Cell Titer Glo assay. The class given is functional, cell-based.
In a further assay the test system is THP-1. Kind of assay: Antiproliferative activity against human THP-1 cells assessed as inhibition of cell viability incubated for 72 hrs by Cell Titer Glo assay. Type of assay: functional, cell-based.
Assay [17] concerns the target T1, Son of sevenless homolog 1 (Homo sapiens). Briefly: Inhibition of SOS1 in human Calu-1 cells assessed as pERK level incubated for 24 hrs by HTRF analysis relative to control. Type of assay: cell-based. Further details: scale not given: the % may be the effect or the level left.
A further assay concerns MOLM-13. Briefly: Antiproliferative activity against human MOLM-13 cells assessed as inhibition of cell viability incubated for 72 hrs by Cell Titer Glo assay. Type of assay: functional, cell-based. The following applies: MOLM-13, 72 h.

Structures are written as SMILES. Calls of active or inactive are those of the source. The rule behind the calls is not given here.

As a reminder, the IC50 is the midpoint of a concentration-inhibition curve. By ΔTm is commonly meant the shift of the melting midpoint relative to a reference.

Turning to `NCc1nn(-c2ccccc2)c2c1CCC2`, the outcome (in assay [1]; in the assay filed under Homo sapiens [4]; in the assay listed under Homo sapiens [5]; in the assay listed under Homo sapiens [6]) was Active. Also, the outcome in assay [2] and in assay [3] was inactive.
Regarding `CNCc1ccccc1-c1csc(C(C)Nc2nc(C)nc3cc(OC)c(OC)cc23)c1` (centres undefined), the IC50 in assay [7] is over 20 µM; in assay [8] it was over 20 µM; in assay [9], over 20 µM; in the assay on K562 [13], 1.1 µM; with NCI-H358, 2.66 µM; in the assay on Calu-1 [14], 2.05 µM. The ΔTm in assay [10] is -0.67 °C; in assay [11], 2.96 °C; in [12], -0.57 °C. Moreover, the result with K562 [15] and in the assay on Calu-1 [16] was inactive. Further, the result in the assay on KG-1 and with THP-1 was Active.
Take `C=CC(=O)N1CC(N2CCN(C(=O)CNc3cc(C4(C)CC4)c(Cl)cc3O)CC2)C1`: the Activity in assay [17] is 50%.
`CNCc1ccccc1-c1csc([C@H](C)Nc2nc(C)nc3cc(OC)c(OC)cc23)c1` [BAY-294]: the IC50 in assay [7] was over 20 µM; in assay [8], over 20 µM; in [9], over 20 µM; with K562 [13] it was 7.5 µM; in the assay with MOLM-13, 7.57 µM; with NCI-H358, 3.39 µM. Also, the ΔTm was -0.05 °C in [10], 0.28 °C in assay [11] and -0.6 °C in assay [12].

The values above are taken from ChEMBL document CHEMBL5678818, “Discovery of potent SOS1 inhibitors that block RAS activation via disruption of the RAS-SOS1 interaction” (Proc Natl Acad Sci U S A, 2019).
